Assay results published in ChEMBL document CHEMBL2169781, “Discovery and biological evaluation of a novel class of dual microsomal prostaglandin E2 synthase-1/5-lipoxygenase inhibitors based on 2-[(4,6-diphenethoxypyrimidin-2-yl)thio]hexanoic acid” (J Med Chem, 2011).

How the values were obtained:
[1] = biological target: T1, Polyunsaturated fatty acid 5-lipoxygenase (Homo sapiens, UniProt P09917); experiment: Inhibition of human recombinant 5-lipoxygenase-mediated product formation from arachidonic acid after 5 to 10 mins by HPLC analysis
T1 sequence (P09917 whole entry): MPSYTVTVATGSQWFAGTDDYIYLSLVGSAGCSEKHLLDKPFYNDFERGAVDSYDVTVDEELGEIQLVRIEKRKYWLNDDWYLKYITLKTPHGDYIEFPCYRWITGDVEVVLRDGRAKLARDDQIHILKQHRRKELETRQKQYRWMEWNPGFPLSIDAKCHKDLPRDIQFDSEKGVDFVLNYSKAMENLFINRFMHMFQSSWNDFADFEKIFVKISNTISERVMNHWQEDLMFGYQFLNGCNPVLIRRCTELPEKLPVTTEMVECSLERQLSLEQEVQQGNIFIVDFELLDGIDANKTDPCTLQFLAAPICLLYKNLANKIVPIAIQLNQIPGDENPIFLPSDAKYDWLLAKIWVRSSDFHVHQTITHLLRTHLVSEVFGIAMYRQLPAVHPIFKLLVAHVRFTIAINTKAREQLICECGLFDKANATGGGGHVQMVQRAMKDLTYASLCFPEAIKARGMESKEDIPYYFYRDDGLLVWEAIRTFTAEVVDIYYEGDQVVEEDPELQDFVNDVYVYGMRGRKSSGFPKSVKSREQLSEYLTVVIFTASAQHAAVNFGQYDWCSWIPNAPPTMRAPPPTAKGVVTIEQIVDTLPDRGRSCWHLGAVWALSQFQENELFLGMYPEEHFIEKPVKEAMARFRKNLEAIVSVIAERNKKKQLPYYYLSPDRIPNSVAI
In short: (§1)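 Human 5-LO expressed in E. coli BL21 (pT3-5LO) at 37 °C, purified and used at once. Enzyme (0.5 μg/mL in PBS/EDTA with 1 mM ATP) preincubated with compound 5–10 min at 4 °C, prewarmed 30 s at 37 °C, started with 2 mM CaCl₂ + 20 μM AA (±1 μM 13(S)-HpODE), 10 min at 37 °C, stopped with cold methanol, products by HPLC.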

Prostaglandin E synthase = biological target: T2, Prostaglandin E synthase (Homo sapiens, UniProt O14684); experiment: Inhibition of mPGES-1 in human IL-1beta-stimulated A549 cell microsomes assessed as reduction of PGE2 formation from PGH2 after 15 mins by RP-HPLC analysis; set-up: species or system Microsome
T2 sequence (O14684 whole entry): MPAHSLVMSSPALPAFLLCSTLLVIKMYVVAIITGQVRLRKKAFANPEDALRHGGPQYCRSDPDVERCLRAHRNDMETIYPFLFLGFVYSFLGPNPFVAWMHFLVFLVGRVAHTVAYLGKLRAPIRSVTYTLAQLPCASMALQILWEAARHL
In short: (§2)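 A549 cells in DMEM with 2% FCS for 16 h, induced with IL-1β (1 ng/mL) for 72 h, homogenized. Microsomal pellet (174 000 × g) diluted in 0.1 M potassium phosphate pH 7.4 with 2.5 mM glutathione, given compound or DMSO for 15 min. PGH₂ added (20 μM final), 1 min at 4 °C, stopped with FeCl₂/citric acid. PGE₂ by SPE and RP-HPLC (UV 195 nm), 11β-PGE₂ internal standard. Tested up to 10 μM; IC₅₀ reported only above 50% inhibition at 10 μM.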

[2] = biological target: T1, Polyunsaturated fatty acid 5-lipoxygenase; experiment: Inhibition of 5-lipoxygenase-mediated 5(S)-H(p)ETE formation in A23187-stimulated human PMNL incubated 10 mins prior to A23187 challenge
[3] = biological target: Prostaglandin G/H synthase 1 (Ovis aries) (UniProt P05979); experiment: Inhibition of ovine COX-1 mediated formation of 12-HHT from arachidonic acid assessed as remaining activity at 10 uM after 5 mins by HPLC analysis
[4] = biological target: T3, Polyunsaturated fatty acid 5-lipoxygenase (Homo sapiens) (UniProt P09917); experiment: Inhibition of human recombinant 5-lipoxygenase-mediated product formation from arachidonic acid assessed as remaining activity at 10 uM after 5 to 10 mins by HPLC analysis; in short: as §1
T3 sequence (whole entry): T1 sequence (P09917 whole entry)

[5] = biological target: Prostaglandin G/H synthase 2 (Homo sapiens) (UniProt P35354); experiment: Inhibition of human recombinant COX-2 mediated formation of 12-HHT from arachidonic acid assessed as remaining activity at 10 uM after 5 mins by HPLC analysis
[6] = Cytotoxicity in human polymorphonuclear leukocytes assessed as cell viability at 10 uM after 30 mins by MTT assay
[7] = biological target: T1, Polyunsaturated fatty acid 5-lipoxygenase; experiment: Inhibition of 5-lipoxygenase-mediated 5(S)-H(p)ETE formation in fMLP-stimulated human PMNL incubated 10 mins prior to fMLP challenge
[8] = biological target: T4, Prostaglandin E synthase (Homo sapiens) (UniProt O14684); experiment: Inhibition of mPGES-1 in human IL-1beta-stimulated A549 cell microsomes assessed as residual activity by measuring reduction of PGE2 formation from PGH2 at 10 uM after 15 mins by RP-HPLC analysis; details: Microsome; in short: as §2
T4 sequence (whole entry): T2 sequence (O14684 whole entry)

[9] = biological target: T3, Polyunsaturated fatty acid 5-lipoxygenase (Homo sapiens); experiment: Selectivity ratio of IC50 for human recombinant 5-lipoxygenase in cell-free system to IC50 for 5-lipoxygenase-mediated 5(S)-H(p)ETE formation in A23187-stimulated PMNL

Row | Compound | IC50 [1] | IC50 (Prostaglandin E synthase) | IC50 [2] | Activity [3] | Activity [4] | Activity [5] | Activity [6] | IC50 [7] | Activity [8] | Ratio IC50 [9]
1 | CCCCC(Sc1nc(OCCc2ccccc2)cc(OCCc2ccccc2)n1)C(=O)O (stereo not drawn) | 4700 nM | 1200 nM | 600 nM |  |  |  |  |  |  | 
2 | CCCCC(Sc1nc(OCCC2CC2)cc(OCCC2CC2)n1)C(=O)O (stereo not drawn) | 9300 nM | 9600 nM | 1200 nM |  |  |  |  |  |  | 
3 | CCCCC(Cc1cc(OCCc2ccccc2)cc(OCCc2ccccc2)c1)C(=O)O (stereo not drawn) | > 10000 nM | 2400 nM | 4700 nM | 78.7% | 80.3% | 78.4% | Non-toxic |  |  | 
4 | CCCCC(Cc1ccc(OCCc2ccccc2)c(OCCc2ccccc2)c1)C(=O)O (stereo not drawn) | > 10000 nM | 2700 nM | 6000 nM | 95.8% | 54% | 86.4% | Non-toxic |  |  | 
5 | CCCC/C(=C\c1cc(OCCC2CCCCC2)ccc1OCCC1CCCCC1)C(=O)O | > 10000 nM | 3400 nM | 800 nM | 76.4% | 73% | 123% | Non-toxic |  |  | 
6 | CCCC/C(=C\c1cc(OCCc2ccccc2)ccc1OCCc1ccccc1)C(=O)O | > 10000 nM | 1500 nM |  | 68% | 78.2% | 94.4% | Non-toxic | 900 nM |  | 
7 | CCCC/C(=C\c1cccc(OCCc2ccccc2)c1OCCc1ccccc1)C(=O)O | > 10000 nM | 1100 nM |  | 86.8% | 91.3% | 113% | Non-toxic | 800 nM |  | 
8 | CCCC/C(=C\c1cc(OCc2ccc(C(F)(F)F)cc2)ccc1OCc1ccc(C(F)(F)F)cc1)C(=O)O | 4400 nM | > 10000 nM | 200 nM | 82.6% |  | 102% | Non-toxic |  | 55.1% | 
9 | CCCCC(Sc1nc(OCCCCc2ccccc2)cc(OCCCCc2ccccc2)n1)C(=O)O (stereo not drawn) | 2200 nM | 900 nM | 700 nM |  |  |  |  |  |  | 
10 | CCCCC(Sc1nc(OCCc2ccc(OC(F)(F)F)cc2)cc(OCCc2ccc(OC(F)(F)F)cc2)n1)C(=O)O (stereo not drawn) | > 10000 nM | > 10000 nM | 500 nM |  | 56.4% |  |  |  | 88.3% | > 20
11 | CCCCC(Sc1nc(OCCc2ccc(C)cc2)cc(OCCc2ccc(C)cc2)n1)C(=O)O (stereo not drawn) | 3100 nM | 900 nM | 500 nM |  |  |  |  |  |  | 
12 | CCCC/C(=C\c1cc(OCCc2ccccc2)cc(OCCc2ccccc2)c1)C(=O)O | > 10000 nM | 2800 nM | 700 nM | 81.4% | 62.7% | 81.4% | Non-toxic |  |  | 
13 | CCCCC(Sc1nc(OCCCc2ccccc2)cc(OCCCc2ccccc2)n1)C(=O)O (stereo not drawn) | 2700 nM | 2200 nM | 900 nM |  |  |  |  |  |  | 
14 | O=C(O)C(Sc1nc(OCCc2ccccc2)cc(OCCc2ccccc2)n1)c1ccccc1 (stereo not drawn) | 4900 nM | 1200 nM |  |  |  |  |  | 800 nM |  | 
15 | CCC(Sc1nc(OCCc2ccccc2)cc(OCCc2ccccc2)n1)C(=O)O (stereo not drawn) | 9000 nM | 7300 nM |  |  |  |  |  | 2800 nM |  | 
16 | CCCCC(Cc1cccc(OCCc2ccccc2)c1OCCc1ccccc1)C(=O)O (stereo not drawn) | 4900 nM | 3900 nM | 2100 nM | 66.1% |  | 89.6% | Non-toxic |  |  | 

Row | Compound | IC50 [1] | IC50 (Prostaglandin E synthase) | IC50 [2] | Activity [3] | Activity [4] | Activity [5] | Activity [6] | IC50 [7] | Activity [8] | Ratio IC50 [9]
17 | CCCCC(Sc1nc(OCCc2ccc(OC)cc2)cc(OCCc2ccc(OC)cc2)n1)C(=O)O (stereo not drawn) | 7000 nM | > 10000 nM | 300 nM |  |  |  |  |  | 63.7% | > 20
18 | CCCCC(Sc1nc(OCCc2ccc(C#N)cc2)cc(OCCc2ccc(C#N)cc2)n1)C(=O)O (stereo not drawn) | 6600 nM | 5900 nM | 700 nM |  |  |  |  |  |  | 
19 | CCCCC(Sc1nc(OCCC2CCCC2)cc(OCCC2CCCC2)n1)C(=O)O (stereo not drawn) | 6800 nM | > 10000 nM | 4000 nM |  |  |  |  |  | 90% | 
20 | CCCCC(Sc1cc(OCCc2ccccc2)cc(OCCc2ccccc2)c1)C(=O)O (stereo not drawn) | 7200 nM | 4600 nM | 800 nM | 71.3% |  | 110% | Non-toxic |  |  | 
21 | CCCCC(Oc1cc(OCCc2ccccc2)cc(OCCc2ccccc2)c1)C(=O)O (stereo not drawn) | > 10000 nM | 3400 nM | 600 nM | 71.6% |  | 92.5% | Non-toxic |  |  | > 20
22 | CCCC/C(=C\c1cc(OCCc2ccc(C(F)(F)F)cc2)ccc1OCCc1ccc(C(F)(F)F)cc1)C(=O)O | > 10000 nM | 3500 nM | 300 nM | 81% | 55.6% | 102% | Non-toxic |  |  | > 20
23 | CCCCC(Sc1nc(OCCc2ccc(C(F)(F)F)cc2)cc(OCCc2ccc(C(F)(F)F)cc2)n1)C(=O)O (stereo not drawn) | 2200 nM | 1900 nM | 500 nM |  |  |  |  |  |  | 
24 | CCCCC(Sc1nc(OCc2ccccc2)cc(OCc2ccccc2)n1)C(=O)O (stereo not drawn) | 5000 nM | 3800 nM |  |  |  |  |  | 1800 nM |  | 
25 | CCCCC(Sc1nc(OCCc2ccc([N+](=O)[O-])cc2)cc(OCCc2ccc([N+](=O)[O-])cc2)n1)C(=O)O (stereo not drawn) | 2800 nM | 3700 nM | 500 nM |  |  |  |  |  |  | 
26 | CCCCC(Sc1nc(OCCc2ccsc2)cc(OCCc2ccsc2)n1)C(=O)O (stereo not drawn) | 9300 nM | 6500 nM | 600 nM |  |  |  |  |  |  | 
27 | O=C(O)CSc1nc(OCCc2ccccc2)cc(OCCc2ccccc2)n1 | > 10000 nM | > 10000 nM | 7600 nM |  | 57% |  |  |  |  | 
28 | CCCCC(Sc1nc(OCCC2CCCCCC2)cc(OCCC2CCCCCC2)n1)C(=O)O (stereo not drawn) | > 10000 nM | > 10000 nM | 2400 nM |  | 53.8% |  |  |  | 62.4% | 
29 | CCCCC(Sc1nc(OCCC2CCCCC2)cc(OCCC2CCCCC2)n1)C(=O)O (stereo not drawn) | 9000 nM | 2400 nM | 800 nM |  |  |  |  |  |  | 
30 | CCCCC(Sc1nc(OCCC(C)C)cc(OCCC(C)C)n1)C(=O)O (stereo not drawn) | 6800 nM | > 10000 nM | 1200 nM |  |  |  |  |  | 54.5% | 
31 | CCCCC(Cc1ccc(OCCc2ccccc2)cc1OCCc1ccccc1)C(=O)O (stereo not drawn) | > 10000 nM | > 10000 nM |  | 99.1% | 85.6% | 110% | Non-toxic | > 10000 nM | 90.1% | 
32 | CCCCC(Cc1cc(OCCc2ccccc2)ccc1OCCc1ccccc1)C(=O)O (stereo not drawn) | > 10000 nM | 2400 nM |  | 63.8% | 65.5% | 66.5% | Non-toxic | 900 nM |  | 
